# According to ChEMBL document CHEMBL1811780, “Could LogP be a principal determinant of biological activity in 18-crown-6 ethers? Synthesis of biologically active adamantane-substituted diaza-crowns” (Eur J Med Chem, 2011):
# Calls of active or inactive are those of the source. The rule behind the calls is not given here.
# Columns and labels:
# SW-620 [1] = assay: Cell cycle arrest in human SW620 cells assessed as G1 phase delay at 5 uM after 24 to 48 hrs using propidium iodide staining by flow cytometry; format: functional, cell-based
# Method in brief: (§1)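 2×10^5 SW 620 cells per well were treated 24 h after seeding, for 24 or 48 h. Attached and floating cells were pooled, fixed in 70% ethanol, then stained with 1 µg/ml PI plus RNase A. 20000 events were acquired by flow cytometry. Phase percentages came from DNA histograms; subG1 is given as a percentage of all counts.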
# MCF7 = assay: Antiproliferative activity against human MCF7 cells after 72 hrs by MTT assay; format: functional; settings: MCF7, 72 h
# Method in brief: (§2)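 Adherent monolayers grown in DMEM with 10% FBS, 2 mM L-glutamine, penicillin and streptomycin at 37 °C, 5% CO2. Cells seeded on day 0, then given five 10-fold dilutions (10^-8 to 10^-4 mol/L), DMSO at most 0.25%, for 72 h. MTT read at 570 nm. GI50 from linear regression of percentage growth around 50%. Quadruplicate points; mean of three experiments.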
# MOLT-4 = assay: Antiproliferative activity against human MOLT4 cells after 72 hrs by MTT assay; format: functional; settings: MOLT-4, 72 h
# Method in brief: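 MOLT-4 grown in suspension in RPMI with 10% FBS, 2 mM L-glutamine, penicillin and streptomycin at 37 °C, 5% CO2. Treated with five 10-fold dilutions (10^-8 to 10^-4 mol/L), DMSO at most 0.25%, for 72 h. MTT read at 570 nm. GI50 by linear regression of percentage growth around 50%. Quadruplicate points; mean of three experiments.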
# SW-620 [2] = assay: Cell cycle arrest in human SW620 cells assessed as accumulation in subG1 phase at 10 uM after 24 to 48 hrs using propidium iodide staining by flow cytometry; format: functional, cell-based; method in brief: as §1
# HCT-116 = assay: Antiproliferative activity against human HCT116 cells after 72 hrs by MTT assay; format: functional; settings: HCT-116, 72 h; method in brief: as §2
# Escherichia coli [3] = assay: Antibacterial activity against Escherichia coli assessed as growth inhibition at 10^-4 M after 105 mins; format: functional; settings: 1.75 h, read-out: GI
# Method in brief: (§3)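 E. coli grown in LB at 37 °C with shaking to OD600 ≈0.1. Culture split into untreated control and four treated aliquots at 10^-4, 10^-5, 10^-6 and 10^-7 M. Grown 105 min (about three mass doublings) at 37 °C. Dilutions in phosphate buffer plated on LB, incubated overnight at 37 °C, CFU counted. % growth inhibition and GI50 derived as for tumour cells. Quadruplicate, at least two experiments.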
# NCI-H460 = assay: Antiproliferative activity against human H460 cells after 72 hrs by MTT assay; format: functional; settings: NCI-H460, 72 h; method in brief: as §2
# Escherichia coli [4] = assay: Antibacterial activity against Escherichia coli after 105 mins; format: functional; settings: 1.75 h; method in brief: as §3
# SW-620 [5] = assay: Cell cycle arrest in human SW620 cells assessed as S phase reduction at 5 uM after 24 to 48 hrs using propidium iodide staining by flow cytometry; format: functional, cell-based; method in brief: as §1
# SW-620 [6] = assay: Cell cycle arrest in human SW620 cells assessed as S phase reduction at 10 uM after 24 to 48 hrs using propidium iodide staining by flow cytometry; format: functional, cell-based; method in brief: as §1
# Bacillus subtilis = assay: Antibacterial activity against Bacillus subtilis after 70 mins; format: functional, organism-based
# SW-620 [7] = assay: Cell cycle arrest in human SW620 cells assessed as G1 phase delay at 10 uM after 24 to 48 hrs using propidium iodide staining by flow cytometry; format: functional, cell-based; method in brief: as §1
# SW-620 [8] = assay: Antiproliferative activity against human SW620 cells after 72 hrs by MTT assay; format: functional; settings: SW-620, 72 h; method in brief: as §2
# HeLa = assay: Antiproliferative activity against human HeLa cells after 72 hrs by MTT assay; format: functional; method in brief: as §2
# MIA PaCa-2 = assay: Antiproliferative activity against human MIAPaCa2 cells after 72 hrs by MTT assay; format: functional; settings: MIA PaCa-2, 72 h; method in brief: as §2
# SW-620 [9] = assay: Induction of apoptosis in human SW620 cells assessed as late apoptotic cells at 10 uM after 48 hrs using annexin-V/conjugated 7-AAD double staining by flow cytometry (reference value: 1.33%); format: functional
# SW-620 [10] = assay: Induction of apoptosis in human SW620 cells assessed as early apoptotic cells at 5 uM after 48 hrs using annexin-V/conjugated 7-AAD double staining by flow cytometry (reference value: 2.58%); format: functional
# SW-620 [11] = assay: Induction of apoptosis in human SW620 cells assessed as necrotic cells at 5 uM after 48 hrs using annexin-V/conjugated 7-AAD double staining by flow cytometry (reference value: 0.14%); format: functional
# SW-620 [12] = assay: Induction of apoptosis in human SW620 cells assessed as necrotic cells at 10 uM after 48 hrs using annexin-V/conjugated 7-AAD double staining by flow cytometry (reference value: 0.14%); format: functional
# SW-620 [13] = assay: Induction of apoptosis in human SW620 cells assessed as early apoptotic cells at 10 uM after 48 hrs using annexin-V/conjugated 7-AAD double staining by flow cytometry (reference value: 2.58%); format: functional
# SW-620 [14] = assay: Induction of apoptosis in human SW620 cells assessed as viable cells at 10 uM after 48 hrs using annexin-V/conjugated 7-AAD double staining by flow cytometry (reference value: 95.95%); format: functional; settings: SW-620, 48 h, read-out: Activity
# SW-620 [15] = assay: Induction of apoptosis in human SW620 cells assessed as late apoptotic cells at 5 uM after 48 hrs using annexin-V/conjugated 7-AAD double staining by flow cytometry (reference value: 1.33%); format: functional
# SW-620 [16] = assay: Induction of apoptosis in human SW620 cells assessed as viable cells at 5 uM after 48 hrs using annexin-V/conjugated 7-AAD double staining by flow cytometry (reference value: 95.95%); format: functional; settings: SW-620, 48 h, read-out: Activity
Structure (SMILES),GI50 (MCF7),inhibition of growth at 100 µM (Escherichia coli [3]),GI50 (NCI-H460),IC50 (Bacillus subtilis),GI50 (SW-620 [8]),GI50 (HeLa),GI50 (MIA PaCa-2),other results
C(CN1CCOCCOCCN(CCCC23CC4CC(CC(C4)C2)C3)CCOCCOCC1)CC12CC3CC(CC(C3)C1)C2,2 µM,26%,1 µM,17 µM,1 µM,–,–,Activity (SW-620 [1]): Active; GI50 (MOLT-4): 1 µM; Activity (SW-620 [2]): Active; GI50 (HCT-116): 0.4 µM; GI50 (Escherichia coli [4]): 1000 µM; Activity (SW-620 [5]): Active; Activity (SW-620 [6]): Active; Activity (SW-620 [7]): Active
C1COCCOCC23CC4CC(C2)CC(COCCOCCO1)(C4)O3,> 100 µM,–,> 100 µM,1580 µM,> 100 µM,> 100 µM,> 100 µM,–
C1COCCOCCNCCOCCOCCN1,> 100 µM,–,> 100 µM,1580 µM,> 100 µM,> 100 µM,> 100 µM,GI50 (MOLT-4): > 100 µM; GI50 (HCT-116): > 100 µM
CC(C)(C)C1CCC2OCCOCCOC3CC(C(C)(C)C)CCC3OCCOCCOC2C1 (stereo not given),–,< 15%,–,1.32 µM,–,–,–,–
COC(=O)[C@@H](NC(=O)CN1CCOCCOCCN(CC(=O)N[C@@H](C(=O)OC)c2ccccc2)CCOCCOCC1)c1ccccc1,–,< 15%,–,380 µM,–,–,–,–
"C1CCC2OCCOCCOC3CCCCC3OCCOCCOC2C1 (stereo not given) [ICOSAHYDRODIBENZO[B,K][1,4,7,10,13,16]HEXAOXACYCLOOCTADECINE]",–,< 15%,–,166 µM,–,–,–,–
C(CN1CCOCCOCCOCCOCCOCC1)CC12CC3CC(CC(C3)C1)C2,6 µM,–,15 µM,–,9 µM,14 µM,11 µM,–
O=C(CCC12CC3CC(CC(C3)C1)C2)N1CCOCCOCCOCCOCCOCC1,17 µM,< 15%,72 µM,1580 µM,13 µM,28 µM,30 µM,–
O=C(N1CCOCCOCCN(C(=O)C23CC4CC(CC(C4)C2)C3)CCOCCOCC1)C12CC3CC(CC(C3)C1)C2,9 µM,< 15%,12 µM,75.9 µM,21 µM,–,–,–
O=C(CCC12CC3CC(CC(C3)C1)C2)N1CCOCCOCCN(C(=O)CCC23CC4CC(CC(C4)C2)C3)CCOCCOCC1,2 µM,< 15%,11 µM,129 µM,19 µM,–,–,GI50 (MOLT-4): 3 µM; GI50 (HCT-116): 6 µM
C1COCCOCCN(CCC23CC4CC(CC(C4)C2)C3)CCOCCOCCO1,8 µM,–,15 µM,25.1 µM,9 µM,16 µM,12 µM,–
O=C(CC12CC3CC(CC(C3)C1)C2)N1CCOCCOCCN(C(=O)CC23CC4CC(CC(C4)C2)C3)CCOCCOCC1,5 µM,< 15%,14 µM,45.7 µM,12 µM,–,–,GI50 (MOLT-4): 6 µM; GI50 (HCT-116): 6 µM
CC(C)(C)c1ccc2c(c1)OCCOCCOc1cc(C(C)(C)C)ccc1OCCOCCO2,–,< 15%,–,2 µM,–,–,–,–
c1ccc2c(c1)OCCOCCOc1ccccc1OCCOCCO2,–,< 15%,–,380 µM,–,–,–,–
CC(C)(C)c1cc2c(c(C(C)(C)C)c1)OCCOCCOc1c(cc(C(C)(C)C)cc1C(C)(C)C)OCCOCCO2,–,< 15%,–,1580 µM,–,–,–,–
O=C(NCC(=O)N1CCOCCOCCN(C(=O)CNC(=O)OCc2ccccc2)CCOCCOCC1)OCc1ccccc1,–,–,–,1580 µM,–,–,–,–
c1ccc(CN2CCOCCOCCOCCOCCOCC2)cc1,> 100 µM,–,> 100 µM,1580 µM,> 100 µM,–,–,–
C1COCCOCCOCCOCCOCCN1,> 100 µM,–,> 100 µM,1580 µM,> 100 µM,–,–,–
c1ccc(CN2CCOCCOCCN(Cc3ccccc3)CCOCCOCC2)cc1,–,< 15%,–,380 µM,–,–,–,–
O=C(CC12CC3CC(CC(C3)C1)C2)N1CCOCCOCCOCCOCCOCC1,> 100 µM,< 15%,> 100 µM,–,> 100 µM,> 100 µM,> 100 µM,–
C1COCCN(CCC23CC4CC(CC(C4)C2)C3)CCOCCOCCN(CCC23CC4CC(CC(C4)C2)C3)CCO1,4 µM,< 15%,4 µM,251 µM,2.6 µM,2.3 µM,1.7 µM,Activity (SW-620 [1]): Active; Activity (SW-620 [9]): 9.46%; Activity (SW-620 [10]): 7.46%; Activity (SW-620 [11]): 0.17%; Activity (SW-620 [12]): 0.87%; Activity (SW-620 [2]): Active; Activity (SW-620 [13]): 13.72%; Activity (SW-620 [5]): Active; Activity (SW-620 [6]): Active; viability at 10 µM (SW-620 [14]): 76%; Activity (SW-620 [15]): 2.34%; viability at 5 µM (SW-620 [16]): 90%; Activity (SW-620 [7]): Active
C1COCCN(CC23CC4CC(CC(C4)C2)C3)CCOCCOCCN(CC23CC4CC(CC(C4)C2)C3)CCO1,21 µM,< 15%,18 µM,25.1 µM,19 µM,–,–,–
C1COCC23CC4CC(C2)CC(COCCOCC25CC6CC(CC(CO1)(C6)O2)C5)(C4)O3,13 µM,< 15%,4 µM,1580 µM,3 µM,17 µM,2 µM,–
